Yeast lifespan up: extends the lifespan of yeast; S. cerevisiae growth with nicotinamide, OD615; deaD strain in restrictive glucose medium; inhibition of the nicotinamide effect, % at 10 µM; hit rate 0.68% among 130,000;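 active means inhibition above a set limit, placed 3 SD over the median of all compounds, cut at about 26% in these data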;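 further: 0% = nicotinamide-treated wells and 100% = cells grown without nicotinamide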
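Assay system: engineered S. cerevisiae DeaD replicative-lifespan strain, galactose-grown log-phase cells; Buffer or medium: CSMM-D glucose medium, restrictive; Probe or stimulus: nicotinamide 1.5 mM; Compound: single dose 10 µM compound, 0.25% DMSO; Schedule: 4 h preincubation then 48 h treatment at 30 °C; Technique: OD615 measurement.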
BB579 growth dn: chemicals that inhibit yeast BB579 growth in restrictive medium (lifespan-shortening candidates); inhibition, % at 10 µM; S. cerevisiae BB579 growth, OD615, 48 h; AID 804; hit rate 0.51% among 140,000;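 active means inhibition above a set limit, 3 SD over the mean compound inhibition, cut at about 44% in these data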
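System: DeaD yeast strain BB579; buffer or medium: CSMM-D dextrose restrictive medium; technique: OD at 615 nm; schedule: 4 h cell preincubation, 48 h compound exposure, 30 °C humidified; doses: single 10 µM dose; controls: amphotericin B 10 µg/mL, positive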
TNAP inh hi DEA: TNAP (human) inhibition, high acceptor; purified TNAP, CDP-star luminescence, 1 M DEA; hit rate 0.03% among 200,000; P05186; inhibition, % at 20 µM;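 active means over 50% inhibition of tissue-nonspecific alkaline phosphatase at 20 µM in the single-dose screen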;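 further: plate controls were DMSO wells for no effect and EDTA-quenched wells as full inhibition for full effect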
Target sequence (P05186 whole entry, looked up): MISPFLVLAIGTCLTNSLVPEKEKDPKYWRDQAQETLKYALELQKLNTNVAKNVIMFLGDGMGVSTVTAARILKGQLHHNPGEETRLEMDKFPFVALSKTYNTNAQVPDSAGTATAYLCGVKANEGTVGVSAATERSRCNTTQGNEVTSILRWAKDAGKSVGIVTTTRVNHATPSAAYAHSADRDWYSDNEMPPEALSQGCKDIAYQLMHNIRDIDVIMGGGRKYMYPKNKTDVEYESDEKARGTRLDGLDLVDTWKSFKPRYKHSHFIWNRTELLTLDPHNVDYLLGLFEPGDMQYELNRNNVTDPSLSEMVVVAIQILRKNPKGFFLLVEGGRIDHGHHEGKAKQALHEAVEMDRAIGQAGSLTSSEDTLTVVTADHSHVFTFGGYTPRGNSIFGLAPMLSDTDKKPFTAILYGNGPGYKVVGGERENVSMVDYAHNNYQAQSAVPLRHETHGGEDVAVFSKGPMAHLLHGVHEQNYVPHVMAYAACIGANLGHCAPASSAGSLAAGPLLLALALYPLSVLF
TNAP act hiacc: TNAP (human) activation, high acceptor; P05186; purified TNAP, CDP-star luminescence, 1 M DEA, 30 min; stronger effect = higher value; 0 = EDTA background, 1 = DMSO-only activity; activation factor at 20 µM; 200,000 tested, under 10 active; AID 1136;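 active means activation factor at least 2 at 20 µM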
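Test system – human TNAP · Doses – 20 µM single point · Incubation – 30 min, room temperature · Signal – luminescent substrate turnover signal · Read-out basis – activation factor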
RAM inhibit: yeast RAM network inhibition; S. cerevisiae dse1pr::URA3 reporter, 5-FOA growth OD615, 2 d; analog-sensitive cbk1-as2 kinase mutant strain; inhibition, % at 50 µM; hit rate 1.8% among 190,000;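 active means inhibition above a set limit, 3 SD over mean compound inhibition, cut at about 8.4% in these data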;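 further: 0% = DMSO-only wells with no growth and 100% = 10 µM 1-NA-PP1 full growth; inhibition rescues growth on 5-FOA so higher OD means more RAM inhibition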
TNAP inh noacc: blocks human TNAP activity with no phosphate acceptor present; P05186; purified TNAP, CDP-star luminescence, 30 min; inhibition, % at 20 µM; hit rate 0.26% among 200,000; AID 1012;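 active means tissue-nonspecific alkaline phosphatase inhibition above about 50% at 20 µM in the single-dose screen, limit read from the data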;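 further: 0% = DMSO negative control and 100% = EDTA positive control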
The depositor's hits bear a star; x = not tested or not shown. Rows were chosen to be rich in hits. Some 2.8% of all compounds tested hit in one or more screens of this group.

SMILES | Yeast lifespan up | BB579 growth dn | TNAP inh hi DEA | TNAP act hiacc | RAM inhibit | TNAP inh noacc
Cc1cc(C(=O)C(=O)O)c(C)n1-c1ccc(Cl)c(Cl)c1 | x | x | -5.9 | 1.1 | 2.4 | -1.0
CCOc1cc(/C=N/NC(=O)C(C)Sc2ccccn2)ccc1O (stereo unspecified) | -4.3 | -4.4 | 6.6 | 0.9 | 0.5 | 8.3
O=C(Nc1ccccc1N1CCOCC1)C1(c2ccc(Cl)cc2)CCC1 | x | x | -1.2 | 1 | 9.2* | -15.5
C=C(C)COc1ccc(-c2n[nH]c(C)c2-c2ccc(Br)cc2)c(O)c1 | -15.1 | -30.6 | -7.5 | 1.1 | 10.4* | -11.9
CCCSc1nc(C)c(CC(=O)O)c(=O)[nH]1 | -11.0 | -44.6 | -3.8 | 1 | 1.9 | -7.1
O=c1[nH]c2ccccc2c2nc3ccccn3c12 | -26.1 | 79.8* | -2.3 | 1 | 0.4 | -7.6
CC(C)Cn1c(=O)c(C(=O)Nc2ccccc2S(N)(=O)=O)c(O)c2ccccc21 | 3.2 | -29.3 | 2.1 | 1 | 0.4 | 5.9
CCn1ccc(C(=O)Nc2ccc(S(=O)(=O)Nc3ccccc3OC)cc2)n1 | 67.0* | -57.9 | -3.4 | 1 | 0.2 | -4.2
CCOC(=O)CNC(=O)CSc1nc2cccnc2n1C1CCCCC1 | -9.7 | -25.5 | -0.2 | 1 | -0.2 | -2.7
COc1ccccc1/C=C(\NC(=O)c1ccc(OC)c(OC)c1)C(=O)Nc1ccc([N+](=O)[O-])cc1 | 4.8 | -18.9 | -2.6 | 1 | 8.5* | -1.3
C=CCn1c(SCC(=O)Nc2sccc2C(N)=O)nc2sc(CC)cc2c1=O | 0.1 | -43.3 | -2.7 | 1 | 8.5* | -1.8
CSCCC(NC(=O)c1ccc([N+](=O)[O-])cc1Cl)C(=O)OCC(=O)NCCCc1ccccc1 (stereo unspecified) | 4.3 | -37.6 | -2.6 | 1 | 9.5* | -8.2
COC(=O)c1ccc(CSc2nc3ccccc3o2)cc1 | -17.3 | -1.5 | -2.7 | 1 | 8.8* | -11.0
C=CCNc1oc(-c2cccs2)nc1C#N | -15.0 | -13.7 | -5.0 | 1.1 | 0.1 | -11.1
O=C(CC1CCCCC1)c1c(O)c2ccccc2oc1=O | 26.7 | -5.9 | -0.4 | 1 | 9.6* | -10.5
O=C1c2ccc3c4c(ccc(c24)C(=O)N1NC(=O)C(F)(F)F)CC3 | -5.1 | 53.7* | -3.2 | 1 | 1.1 | -11.0
COc1ccccc1C(=O)NC(=O)CSc1cccc[n+]1[O-] | x | x | -0.6 | 1 | -0.2 | -3.7
Cc1ccccc1NC(=O)C1CC(=O)N(Cc2ccccc2)C1 (stereo unspecified) | x | x | -0.4 | 1 | 2.0 | -4.6
Cc1cc(C)c(C#N)c(SCC(=O)c2cccs2)n1 | -13.7 | -38.2 | -2.7 | 1 | 2.9 | -12.0
CN(C)C(=O)c1ccc(-n2cccn2)nc1 | x | x | -4.6 | 1 | -0.7 | -7.6
CCOc1cc(/C=C2/C(=O)ON=C2C)ccc1OCc1ccccc1 | x | x | 1.4 | 1 | 10.4* | -2.7
O=C(NC(NC(=S)Nc1ccccc1Cl)C(Cl)(Cl)Cl)c1cccc(Cl)c1 (stereo unspecified) | 3.3 | -12.3 | -0.9 | 1 | 9.4* | -8.5
COC(=O)[C@@H](NC(=O)NC1CCCc2ccccc21)C(C)C (stereo partly specified) | 5.5 | -18.8 | -2.2 | 1 | 1.3 | -7.4
CCOc1ccc(OCC(=O)c2c(O)c3ccccc3oc2=O)cc1 | 44.0* | -9.6 | -1.5 | 1 | -0.1 | -7.0
COC(=O)c1ccc(NC(=S)Nc2ccccc2)cc1 | -4.4 | -19.3 | 2.8 | 1 | 0.9 | 11.6
SMILES | Yeast lifespan up | BB579 growth dn | TNAP inh hi DEA | TNAP act hiacc | RAM inhibit | TNAP inh noacc
COc1ccc(CCNC(=O)CN(c2cc([N+](=O)[O-])ccc2OC)S(C)(=O)=O)cc1OC | x | x | 1.6 | 1 | -0.9 | -2.1
CCOC(=O)c1ccc(-c2ccc(C3Nc4ccccc4C(=O)N3O)o2)cc1 (stereo unspecified) | 2.3 | 25.6 | -3.1 | 1 | -0.5 | -8.1
O=C(NCCOc1ccc(F)cc1)c1ccccc1SCc1ccccc1 | 7.4 | -34.1 | 3.5 | 1 | 9.5* | -10.2
C=CCNC(=O)c1onc(CSc2cccc(OC)c2)c1C(=O)O | -2.9 | -80.3 | 2.4 | 1 | 2.0 | -6.4
Cc1ccc(SCc2c(C#N)c3ccccc3n2C)cc1 | x | -42.8 | 0.0 | 1 | 8.7* | -7.2
CC/C(=N/Nc1cccc(Cl)c1)c1cnnc(SC)n1 | 2.9 | -51.0 | 3.5 | 1 | 9.0* | 3.0
COc1ccc(C)cc1N(CC(=O)N/N=C/c1ccc2c(c1)OCO2)S(C)(=O)=O | x | x | -4.8 | 1 | 2.4 | -10.2
CCOc1ccc(C(=O)Nc2ccc(Cl)cn2)cc1Cl | -11.2 | -49.6 | 4.2 | 1 | 8.7* | 8.7
CCOC(=O)C1CCCN(Cc2cn[nH]c2-c2ccc(F)cc2F)C1 (stereo unspecified) | x | x | -5.2 | 1.1 | 1.7 | 42.3
COc1cc(C(=O)NCCOc2ccc(F)cc2)c(Br)c(OC)c1OC | x | x | -4.1 | 1 | 0.2 | -0.1
CNc1ccc2nnc(C(F)(F)C(F)(F)C(F)(F)F)n2n1 | x | x | -9.7 | 1.1 | 1.4 | -8.7
CCOC(=O)CCc1c(C)nc(SCCCn2c(=O)[nH]c3ccccc32)c(C#N)c1C | 5.7 | -66.8 | -4.9 | 1 | 9.4* | -12.8
Cc1cc(NN)nc(NS(=O)(=O)c2ccc(Cl)cc2)n1 | x | x | -3.9 | 1 | 0.9 | -3.5
COc1ccccc1-c1c(C)oc2cc(OC(=O)c3ccco3)ccc2c1=O | 32.1* | -20.6 | -2.6 | 1 | 2.0 | 0.4
O=[N+]([O-])c1cccnc1N1CCC(c2cc(-c3ccc(Cl)cc3Cl)n[nH]2)CC1 | -7.3 | 5.2 | -0.1 | 1 | 4.3 | 78.9*
O=C(Nc1ccc2c(c1)OCCO2)NC1(C(F)(F)F)Oc2ccccc2O1 | 30.2* | -49.1 | 3.7 | 1 | 1.4 | -9.9
COc1ccccc1-c1nnc2n1N=C(c1ccc(O)c(O)c1)CS2 | -9.1 | -1.7 | 4.4 | 1 | 1.8 | 66.7*
CCOc1cc(-c2nc(-c3ccncc3)no2)cc(OCC)c1OCC | -16.6 | -53.5 | -5.7 | 1.1 | 0.8 | -6.7
NC1=NC(=O)/C(=C/c2cn(CCC(=O)O)nc2-c2ccc(F)cc2)S1 | 0.9 | -2.7 | -0.7 | 1 | 7.5 | -8.2
CN1C(=O)C(O)(CC(=O)/C=C/c2ccco2)c2cc(Br)ccc21 (stereo unspecified) | x | x | -0.2 | 1 | 2.9 | -1.1
Cc1ccc(C(=O)COC(=O)c2cc(Cl)nc3ccccc23)cc1C | -16.4 | -36.9 | -1.4 | 1 | 3.3 | -5.7
COc1ccc(-c2cc(C(F)(F)F)nc(SCCC(=O)N3CCN4CCCC4C3)n2)cc1 (stereo unspecified) | -26.1 | -26.4 | -3.0 | 1 | 0.7 | -5.8
CCCc1nn2c(N)c(/C=C3\C=Nc4ccccc43)c(=O)nc2s1 | -1.2 | -43.2 | 4.8 | 1 | 8.3 | 58.2*
